Here are results for 26 compounds from ChEMBL document CHEMBL4834454 (Bioorg Med Chem, 2021).

The structures appear in SMILES notation.

The term inhibition denotes the percentage by which the read-out fell short of the control. One may read the IC50 as the concentration that gives 50% inhibition.

For test [1], the target named is T1, Cannabinoid receptor 1 (Homo sapiens, UniProt P21554). Description: Agonist activity at human CB1 receptor expressed in CHO-RD-HGA16 cells overexpressing Galpha16 assessed as stimulation of calcium mobilization measured every 1 sec for 90 secs by Calcium-3 dye based FLIPR assay relative to Emax of CP55940. The class given is functional, cell-based. The settings on record: time 90.0 sec. The gist of the method: (§1)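 Agonist screen. […] They were pretreated with vehicle (BSA/DMSO/EtOH buffer) for 15 min, and a single concentration of test compound was added at 10 s. Fluorescence (485/525 nm) was read for 90 s. RFU is expressed as % of CP55,940 Emax RFU. Line 1 uses hCB1 cells; line 2 uses hCB2 cells.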
A general note: A change in cytosolic calcium serves as a functional read-out for many receptors and channels.

For test [2], the target named is T2, Cannabinoid receptor 2 (Homo sapiens, UniProt P34972). The test can be described thus: Antagonist activity at human CB2 receptor expressed in CHO-RD-HGA16 cells overexpressing Galpha16 assessed as inhibition of CP55940-stimulated calcium mobilization at 10 uM preincubated for 15 mins followed by agonist addition and measured every 1 sec for 90 secs by Calcium-3 dye based FLIPR assay. The format is functional, cell-based. The settings on record: time 990.0 sec.

For test [3], the target named is T2, Cannabinoid receptor 2. Description: Antagonist activity at human CB2 receptor expressed in CHO-RD-HGA16 cells overexpressing Galpha16 assessed as inhibition of CP55940-stimulated calcium mobilization preincubated for 15 mins followed by agonist addition and measured every 1 sec for 90 secs by Calcium-3 dye based FLIPR assay. The class given is functional, cell-based.

Test [4] has as its target T2, Cannabinoid receptor 2. Description: Agonist activity at human CB2 receptor expressed in CHO-RD-HGA16 cells overexpressing Galpha16 assessed as stimulation of calcium mobilization measured every 1 sec for 90 secs by Calcium-3 dye based FLIPR assay relative to Emax of CP55940. The format is functional, cell-based. The following applies: time 90.0 sec. In short, it runs like this: as §1

Test [5] has as its target T1, Cannabinoid receptor 1. The test can be described thus: Allosteric antagonist activity at human CB1 receptor expressed in CHO-RD-HGA16 cells overexpressing Galpha16 assessed as inhibition of CP55940-stimulated calcium mobilization preincubated for 15 mins followed by agonist addition and measured every 1 sec for 90 secs by Calcium-3 dye based FLIPR assay. The format is functional, cell-based.

For test [6], the target named is T1, Cannabinoid receptor 1. Description: biochemical.
The target in test [7] is T1, Cannabinoid receptor 1. Description: Allosteric antagonist activity at N-terminal 3HA-tagged human CB1 receptor expressed in HEK293 cells assessed as reduction in CP55940-stimulated inhibition of forskolin-induced cAMP accumulation measured for 20 mins by BRET assay. The class given is functional, cell-based.

T1 sequence (P21554 whole entry): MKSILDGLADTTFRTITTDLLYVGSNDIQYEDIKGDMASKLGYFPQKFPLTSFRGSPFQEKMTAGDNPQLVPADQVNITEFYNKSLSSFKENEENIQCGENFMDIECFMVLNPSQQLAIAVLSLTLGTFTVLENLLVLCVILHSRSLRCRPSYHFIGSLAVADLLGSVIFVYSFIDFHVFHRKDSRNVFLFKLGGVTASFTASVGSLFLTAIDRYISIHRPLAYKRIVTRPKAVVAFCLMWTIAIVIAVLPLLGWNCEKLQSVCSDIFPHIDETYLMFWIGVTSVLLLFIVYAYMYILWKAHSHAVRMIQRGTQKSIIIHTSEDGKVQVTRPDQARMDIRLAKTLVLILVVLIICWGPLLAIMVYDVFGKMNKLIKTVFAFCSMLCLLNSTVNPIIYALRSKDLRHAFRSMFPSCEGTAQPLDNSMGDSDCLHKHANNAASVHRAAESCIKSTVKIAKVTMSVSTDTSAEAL
T2 sequence (P34972 whole entry): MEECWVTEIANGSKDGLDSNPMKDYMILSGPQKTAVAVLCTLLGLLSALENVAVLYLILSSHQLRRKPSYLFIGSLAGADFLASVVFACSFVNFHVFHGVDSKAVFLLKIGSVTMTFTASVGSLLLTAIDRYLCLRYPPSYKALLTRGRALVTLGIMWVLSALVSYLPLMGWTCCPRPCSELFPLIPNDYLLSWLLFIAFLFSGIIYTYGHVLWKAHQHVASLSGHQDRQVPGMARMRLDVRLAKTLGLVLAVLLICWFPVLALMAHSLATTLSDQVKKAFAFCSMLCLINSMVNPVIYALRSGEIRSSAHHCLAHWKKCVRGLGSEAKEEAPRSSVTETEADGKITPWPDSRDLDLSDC

For the compound `O=C(NCCN1CCCC1)Nc1ccc(Cl)cc1`, the values for the Activity at Cannabinoid receptor 1 [1] and at Cannabinoid receptor 2 [4] were below 30% and below 10%, respectively. For the same compound, the inhibition at Cannabinoid receptor 2 [2] is below 50%. Moreover, on Cannabinoid receptor 2 [3], the half-inhibitory concentration (IC50) is above 10 µM.

For `O=C(NCCCc1ccccc1)Nc1ccc(Cl)cc1`, the IC50 on Cannabinoid receptor 1 [5] is 3.98 µM; at Cannabinoid receptor 2 [3], above 10 µM. Besides, the Activity on Cannabinoid receptor 1 [1] is below 30%; on Cannabinoid receptor 2 [4], below 10%. Moreover, the inhibition at Cannabinoid receptor 2 [2] is below 50%.

For `O=C(NCCc1ccc(N2CCCC2)cc1)Nc1ccc(Cl)cc1`, the results for the IC50 on Cannabinoid receptor 1 [5], at Cannabinoid receptor 2 [3] and on Cannabinoid receptor 1 [6] were 0.794 µM, above 10 µM and 39.8 µM, respectively. Besides, the figures for the Activity on Cannabinoid receptor 1 [1] and at Cannabinoid receptor 2 [4] were below 30% and below 10%, respectively. At Cannabinoid receptor 2 [2], the inhibition was below 50%.

Regarding `O=C(NCCc1ccccn1)Nc1ccc(Cl)cc1`, the results for the 50% inhibitory concentration (IC50) on Cannabinoid receptor 1 [5] and at Cannabinoid receptor 2 [3] were 3.98 µM and above 10 µM, respectively. In addition, the results for the Activity at Cannabinoid receptor 1 [1] and on Cannabinoid receptor 2 [4] were below 30% and below 10%, respectively. Also, on Cannabinoid receptor 2 [2], the inhibition is below 50%.

Regarding `CN(C)c1ccc(CCNC(=O)Nc2ccc(Cl)cc2)cc1`, the IC50 is 0.251 µM on Cannabinoid receptor 1 [5], 2.51 µM at Cannabinoid receptor 1 [7], above 10 µM on Cannabinoid receptor 2 [3] and 15.8 µM against Cannabinoid receptor 1 [6]. Also, the Activity on Cannabinoid receptor 1 [1] was below 30%; at Cannabinoid receptor 2 [4] it was below 10%. In addition, the inhibition on Cannabinoid receptor 2 [2] is below 50%.

Consider `CCN(CC)c1ccc(CCNC(=O)Nc2ccc(Cl)cc2)cc1`, for which the results for the 50% inhibitory concentration (IC50) on Cannabinoid receptor 1 [5] and at Cannabinoid receptor 2 [3] were 3.16 µM and above 10 µM, respectively. Moreover, the Activity at Cannabinoid receptor 1 [1] is below 30%; on Cannabinoid receptor 2 [4], below 10%. The inhibition at Cannabinoid receptor 2 [2] was below 50%.

For the compound `O=C(NCCN1CCOCC1)Nc1ccc(Cl)cc1`, the Activity is below 30% at Cannabinoid receptor 1 [1] and below 10% on Cannabinoid receptor 2 [4]. Besides, at Cannabinoid receptor 2 [2], the inhibition is below 50%. Besides, the IC50 on Cannabinoid receptor 2 [3] is above 10 µM.

For `CC(=O)NCCNC(=O)Nc1ccc(Cl)cc1`, the IC50 on Cannabinoid receptor 1 [5] was 1.58 µM; at Cannabinoid receptor 2 [3], above 10 µM. For the same compound, the figures for the Activity on Cannabinoid receptor 1 [1] and at Cannabinoid receptor 2 [4] were below 30% and below 10%, respectively. For the same compound, the inhibition at Cannabinoid receptor 2 [2] is below 50%.

Regarding `O=C(NCCc1cccnc1)Nc1ccc(Cl)cc1`, the Activity at Cannabinoid receptor 1 [1] was below 30%; at Cannabinoid receptor 2 [4], below 10%. Further, the inhibition on Cannabinoid receptor 2 [2] is below 50%. In addition, at Cannabinoid receptor 2 [3], the IC50 is above 10 µM.

Regarding `O=C(NC[C@H]1C[C@@H]1c1ccccc1)Nc1ccc(Cl)cc1` (relative stereo), the Activity on Cannabinoid receptor 1 [1] is below 30%; at Cannabinoid receptor 2 [4], below 10%. For the same compound, at Cannabinoid receptor 2 [2], the inhibition was below 50%. The IC50 at Cannabinoid receptor 2 [3] is above 10 µM.

For the compound `Cc1ccc(CCNC(=O)Nc2ccc(Cl)cc2)o1`, the Activity was below 30% at Cannabinoid receptor 1 [1] and below 10% at Cannabinoid receptor 2 [4]. For the same compound, on Cannabinoid receptor 2 [2], the inhibition is below 50%. Besides, on Cannabinoid receptor 2 [3], the 50% inhibitory concentration (IC50) is above 10 µM.

In the case of `O=C(NCC1(c2ccccc2)CC1)Nc1ccc(Cl)cc1`, the values for the concentration for half-maximal inhibition (IC50) on Cannabinoid receptor 1 [5] and at Cannabinoid receptor 2 [3] were 5.01 µM and above 10 µM, respectively. Besides, the figures for the Activity at Cannabinoid receptor 1 [1] and at Cannabinoid receptor 2 [4] were below 30% and below 10%, respectively. Besides, on Cannabinoid receptor 2 [2], the inhibition is below 50%.

For the compound `O=C(NCCc1ccccc1)Nc1ccc(Cl)cc1`, the IC50 at Cannabinoid receptor 1 [5] was 0.2 µM; at Cannabinoid receptor 1 [7], 3.16 µM; on Cannabinoid receptor 2 [3], above 10 µM; at Cannabinoid receptor 1 [6], 6.31 µM. The inhibition on Cannabinoid receptor 2 [2] was below 50%. In addition, the Activity at Cannabinoid receptor 2 [4] was below 10%.

As to `O=C(NCCc1ccncc1)Nc1ccc(Cl)cc1`, the Activity at Cannabinoid receptor 1 [1] was below 30%; on Cannabinoid receptor 2 [4], below 10%. For the same compound, on Cannabinoid receptor 2 [2], the inhibition is below 50%. In addition, on Cannabinoid receptor 2 [3], the IC50 is above 10 µM.

Turning to `CN1CCN(CCNC(=O)Nc2ccc(Cl)cc2)CC1`, the Activity is below 30% on Cannabinoid receptor 1 [1] and below 10% at Cannabinoid receptor 2 [4]. The inhibition at Cannabinoid receptor 2 [2] was below 50%. In addition, the IC50 on Cannabinoid receptor 2 [3] was above 10 µM.

On to `O=C(NCCc1ccc(N2CCCCC2)cc1)Nc1ccc(Cl)cc1`, for which the IC50 was 0.794 µM at Cannabinoid receptor 1 [5], above 10 µM on Cannabinoid receptor 2 [3] and 1.26 µM against Cannabinoid receptor 1 [6]. Besides, the inhibition on Cannabinoid receptor 2 [2] is below 50%. For the same compound, the Activity at Cannabinoid receptor 2 [4] was below 10%.

Regarding `CC(C)(CNC(=O)Nc1ccc(Cl)cc1)c1ccccc1`, the Activity on Cannabinoid receptor 1 [1] was below 30%; at Cannabinoid receptor 2 [4], below 10%. Also, at Cannabinoid receptor 2 [2], the inhibition was below 50%. Also, the 50% inhibitory concentration (IC50) on Cannabinoid receptor 2 [3] is above 10 µM.

As to `O=C(NCCc1cccs1)Nc1ccc(Cl)cc1`, the Activity on Cannabinoid receptor 1 [1] was below 30%; on Cannabinoid receptor 2 [4], below 10%. In addition, the inhibition on Cannabinoid receptor 2 [2] was below 50%. At Cannabinoid receptor 2 [3], the IC50 was above 10 µM.

In the case of `O=C(NCc1ccccc1)Nc1ccc(Cl)cc1`, the values for the Activity at Cannabinoid receptor 1 [1] and at Cannabinoid receptor 2 [4] were below 30% and below 10%, respectively. Moreover, the inhibition at Cannabinoid receptor 2 [2] is below 50%. The IC50 at Cannabinoid receptor 2 [3] is above 10 µM.

For `CC(C)(Cc1ccccc1)NC(=O)Nc1ccc(Cl)cc1`, the values for the Activity at Cannabinoid receptor 1 [1] and at Cannabinoid receptor 2 [4] were below 30% and below 10%, respectively. Besides, at Cannabinoid receptor 2 [2], the inhibition is below 50%. Also, the IC50 on Cannabinoid receptor 2 [3] is above 10 µM.

On to `O=C(NCC(F)(F)c1ccccc1)Nc1ccc(Cl)cc1`, for which the Activity on Cannabinoid receptor 1 [1] was below 30%; at Cannabinoid receptor 2 [4] it was below 10%. On Cannabinoid receptor 2 [2], the inhibition was below 50%. In addition, the concentration for half-maximal inhibition (IC50) on Cannabinoid receptor 2 [3] was above 10 µM.

With `O=C(NCCN1CCCCC1)Nc1ccc(Cl)cc1`, the figures for the Activity on Cannabinoid receptor 1 [1] and on Cannabinoid receptor 2 [4] were below 30% and below 10%, respectively. Besides, at Cannabinoid receptor 2 [2], the inhibition is below 50%. Also, at Cannabinoid receptor 2 [3], the IC50 was above 10 µM.

Take `CCc1c(C(=O)NCCc2ccc(N3CCCCC3)cc2)[nH]c2ccc(Cl)cc12`: the half-maximal inhibitory concentration (IC50) was 0.794 µM on Cannabinoid receptor 1 [5], 0.158 µM on Cannabinoid receptor 1 [7], above 10 µM on Cannabinoid receptor 2 [3] and 1 µM at Cannabinoid receptor 1 [6]. In addition, the inhibition at Cannabinoid receptor 2 [2] was below 50%. The Activity on Cannabinoid receptor 2 [4] was below 10%.

As for `O=C(Nc1ccc(Cl)cc1)Nc1cccc(-c2cccc(N3CCCC3)n2)c1`, the Activity on Cannabinoid receptor 1 [1] was below 30%; on Cannabinoid receptor 2 [4], below 10%. On Cannabinoid receptor 2 [3], the 50% inhibitory concentration (IC50) is above 10 µM.

For `O=C(Nc1ccc(Cl)cc1)NC1(Cc2ccccc2)CC1`, the results for the Activity on Cannabinoid receptor 1 [1] and at Cannabinoid receptor 2 [4] were below 30% and below 10%, respectively. Besides, the inhibition on Cannabinoid receptor 2 [2] was below 50%. The IC50 at Cannabinoid receptor 2 [3] is above 10 µM.

In the case of `O=C(NCCc1ccsc1)Nc1ccc(Cl)cc1`, the values for the Activity at Cannabinoid receptor 1 [1] and on Cannabinoid receptor 2 [4] were below 30% and below 10%, respectively. For the same compound, the inhibition on Cannabinoid receptor 2 [2] was below 50%. The IC50 at Cannabinoid receptor 2 [3] is above 10 µM.
